Data on three compounds can be found in ChEMBL document CHEMBL4002555, “Bioactive Pentacyclic Triterpenoids from the Leaves of Cleistocalyx operculatus” (J Nat Prod, 2016).

Data set [1] deals with RAW264.7. The data set can be described thus: Anti-inflammatory activity in mouse RAW264.7 cells assessed as inhibition of LPS-induced IL-6 production at 2 uM pretreated for 1 hr followed by LPS stimulation measured after 24 hrs by ELISA relative to control. The class given is functional. In a few lines: (§1)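 LPS-stimulated RAW 264.7 macrophages, with IL-6 and TNF-α production read separately. Test concentrations were 0.4, 2, 10 and 50 μM, and dexamethasone was the reference drug. Results are given as percent inhibition of cytokine production.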

Data set [2] has as its system RAW264.7. In words: Anti-inflammatory activity in mouse RAW264.7 cells assessed as inhibition of LPS-induced IL-6 production at 0.4 uM pretreated for 1 hr followed by LPS stimulation measured after 24 hrs by ELISA relative to control. The class given is functional. Put shortly: as §1
A general note: ELISA stands for enzyme-linked immunosorbent assay.

Data set [3] is described as follows: Cytotoxicity against mouse RAW264.7 cells assessed as growth inhibition at 2 uM after 72 hrs by MTT assay relative to control. The data set is classed as cell-based. The settings on record: read-out: GI. On the technique in general: Formazan colour is commonly taken as a measure of viable cells.
The subject of data set [4] is NCI-N87. In words: Cytotoxicity against human NCI-N87 cells after 72 hrs by MTT assay. The settings on record: NCI-N87, 72 h. The class given is functional, cell-based. Put shortly: (§2)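 MTT growth-inhibition assay in human HepG2 hepatocellular, NCI-N87 gastric and MCF-7 breast carcinoma lines, with a doxorubicin positive control. IC50 values are means ± SD from three individual experiments; >10.0 μM was taken as noncytotoxic.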

Data set [5] has as its system RAW264.7. The data set can be described thus: Anti-inflammatory activity in mouse RAW264.7 cells assessed as inhibition of LPS-induced TNF-alpha production at 2 uM pretreated for 1 hr followed by LPS stimulation measured after 24 hrs by ELISA relative to control. The data set is classed as functional. In a few lines: as §1
In data set [6] the test system is HepG2. The data set can be described thus: Cytotoxicity against human HepG2 cells after 72 hrs by MTT assay. The data set is classed as functional, cell-based. The settings on record: HepG2, 72 h. In a few lines:
as §2

Data set [7] deals with MCF7. The data set can be described thus: Cytotoxicity against human MCF7 cells after 72 hrs by MTT assay. The class given is functional, cell-based. The note with it: MCF7, 72 h. Put shortly: as §2
Data set [8] concerns RAW264.7. In words: Anti-inflammatory activity in mouse RAW264.7 cells assessed as inhibition of LPS-induced TNF-alpha production at 0.4 uM pretreated for 1 hr followed by LPS stimulation measured after 24 hrs by ELISA relative to control. The data set is classed as functional. Put shortly: as §1
Data set [9] concerns RAW264.7. The data set can be described thus: Anti-inflammatory activity in mouse RAW264.7 cells assessed as inhibition of LPS-induced TNF-alpha production at 10 uM pretreated for 1 hr followed by LPS stimulation measured after 24 hrs by ELISA relative to control. The class given is functional. In a few lines:
as §1

Data set [10] deals with RAW264.7. The data set can be described thus: Anti-inflammatory activity in mouse RAW264.7 cells assessed as inhibition of LPS-induced IL-6 production at 50 uM pretreated for 1 hr followed by LPS stimulation measured after 24 hrs by ELISA relative to control. The class given is functional. Put shortly:
as §1

The test system of data set [11] is RAW264.7. In words: Anti-inflammatory activity in mouse RAW264.7 cells assessed as inhibition of LPS-induced TNF-alpha production at 50 uM pretreated for 1 hr followed by LPS stimulation measured after 24 hrs by ELISA relative to control. The class given is functional. Put shortly:
as §1

Data set [12] relates to RAW264.7. The data set can be described thus: Anti-inflammatory activity in mouse RAW264.7 cells assessed as inhibition of LPS-induced IL-6 production at 10 uM pretreated for 1 hr followed by LPS stimulation measured after 24 hrs by ELISA relative to control. The class given is functional. Put shortly:
as §1

A short description of data set [13]: Cytotoxicity against mouse RAW264.7 cells assessed as growth inhibition at 50 uM after 72 hrs by MTT assay relative to control. The data set is classed as cell-based. The settings on record: read-out: GI.

As a reminder, the IC50 is the concentration that inhibits the measured activity by half. The low end stands for greater potency in that assay, the high end for weaker potency in that assay. Consider `COC(=O)[C@]12CC=C(C)[C@@H](C)[C@@H]1[C@H]1CC[C@@H]3[C@@]4(C)CC[C@H](O)C(C)(C)[C@@H]4CC[C@@]3(C)[C@]1(C(=O)O)CC2`, for which the values for the inhibition at 2 µM in data set [1] and in [5] were 51% and 42.9%, respectively. For the same compound, the inhibition at 0.4 µM in data set [2] is 38.4%; in data set [8] it was 39.1%. Besides, the inhibition at 72 h, 2 µM in data set [3] was less than 5%. The IC50 amounted to 6.5 µM in [4], 3.2 µM in data set [6] and 4.9 µM in data set [7].
In the case of `C=C1CC[C@]2(C(=O)O)CC[C@]3(C)C(=C[C@@H](OC)[C@@H]4[C@@]5(C)C[C@@H](O)[C@H](O)[C@@](C)(CO)[C@@H]5CC[C@]43C)[C@@H]2[C@H]1C`, the inhibition at 2 µM in data set [1] and in data set [5] was less than 50% each time. Further, the inhibition at 0.4 µM in data set [2] and in data set [8] was less than 50% in each case. For the same compound, the inhibition at 10 µM in data set [9] and in data set [12] was less than 50% throughout. Further, the inhibition at 50 µM in [10] and in data set [11] was less than 50% throughout. The IC50 in data set [4], in data set [6] and in data set [7] was more than 10 µM in each case. The inhibition at 72 h, 50 µM in data set [13] was less than 5%.
Regarding `C=C1CC[C@]2(C(=O)O)CC[C@]3(C)C(=CC(=O)[C@@H]4[C@@]5(C)C[C@@H](O)[C@H](O)[C@@](C)(CO)[C@@H]5CC[C@]43C)[C@@H]2[C@H]1C`, the inhibition at 2 µM in [1] and in data set [5] was less than 50% in each case. For the same compound, the inhibition at 0.4 µM in data set [2] and in data set [8] was less than 50% each time. In addition, the inhibition at 10 µM in data set [9] and in data set [12] was less than 50% throughout. The inhibition at 50 µM in [10] and in [11] was less than 50% in each case. Moreover, the concentration for half-maximal inhibition (IC50) in [4], in [6] and in data set [7] was more than 10 µM in each case. In addition, the inhibition at 72 h, 50 µM in data set [13] is less than 5%.
